Test system: PBMC from prostate cancer patients
Assay: Ex vivo IFN-γ ELISPOT assay for immunogenicity
Type: cell-based, human
Conditions: positive control 10 µg/ml, 40 h
Summary of the method: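 Ficoll-isolated patient PBMC, 3×10^5/well in triplicate, on anti-IFN-γ-coated plates (5 μg/ml; blocked with RPMI 1640 + 5% pooled human serum, 1 h, 37°C). Phytohemagglutinin 10 µg/ml; no-peptide medium control; IL-2 20 units/ml in all wells; 40 h, 37°C. Detection: biotin anti-IFN-γ 1 µg/ml final (2 h), avidin-biotin-HRP (1 h), […]. Spots counted automatically; mean SFU/well computed; positive if ≥2× no-peptide wells.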

phytohemagglutinin
Positivity index (Patient 2): 57.3 | Positivity index (Patient 5): 197.0 | Positivity index (Patient 6): 154.5 | Positivity index (Patient 7): 131.4 | Positivity index (Patient 9): 186.0 | Positivity index (Patient 10): 253.3

Source: PMC6144584 (SAGE Open Medicine, 2018)
